Experimental data pooled from the literature.
Protocols differ between the studies behind these lines.
SLC6A2: Sodium-dependent noradrenaline transporter (SLC6A2, Homo sapiens, UniProt P23975)
Oprk1: Kappa-type opioid receptor (Oprk1, Mus musculus, UniProt P33534)
MPO: Myeloperoxidase (MPO, Homo sapiens, UniProt P05164)

target | assay | system | conditions | inhibition | SMILES
SLC6A2 | ligand displacement, radioligand |  | 10 µM | 78% | CCOC(=O)[C@@]12C[C@@H]1[C@@H](n1cnc3c(Nc4ccccc4)nc(C#Cc4ccc(Cl)s4)nc31)[C@H](O)[C@@H]2O
srtA (Staphylococcus aureus, UniProt Q2FV99) | enzyme activity, inhibitor, FRET |  | 120 µM | 79.1% | O=c1c(O[C@@H]2O[C@H](CO)[C@H](O)[C@H](O)[C@H]2O)c(-c2ccc(O)c(O)c2)oc2cc(O)cc(O)c12
Serine/threonine-protein kinase WNK4 (WNK4, Homo sapiens, UniProt Q96J92) | enzyme activity, inhibitor |  | 0.1 µM | 1.12% | Cc1cc(O)c(-c2ccc([C@@H](C)CN(C)C)cc2)c2c1[nH]c(=O)c1sccc12
Oprk1 | ligand displacement, radioligand |  | 10 µM | 64.5% | CC(C)[C@H](CN1CCc2ccccc2C1)NC(=O)c1ccc([N+](=O)[O-])s1
MPO | enzyme activity, inhibitor, fluorescence |  | 15 µM | 98.2% | COc1ccc(Cl)cc1-c1cc(=O)[nH]c(=S)n1CC(N)=O
Oprk1 | ligand displacement, radioligand |  | 10 µM | 55.7% | CC(C)[C@H](CN1CCc2ccccc2C1)NC(=O)C=Cc1ccccc1
MPO | enzyme activity, inhibitor, fluorescence |  | 0.3704 µM | 98.6% | NC/C(=C\F)COc1cccc(Cn2c(=S)[nH]c(=O)c3[nH]cnc32)c1
Neuronal acetylcholine receptor; alpha3/beta4 (Homo sapiens, UniProt P30926+P32297) | cell-free assay |  | 10 µM | -4% | Cc1cc(F)cc2c(CCC(=O)N[C@@H]3C(=O)NC[C@H]3O)c(-c3ccc(F)cc3)[nH]c12
SLC6A2 | transporter uptake, inhibitor, radiometric | HEK293 | 10 µM | 0% | CCOC(=O)[C@@]12C[C@@H]1[C@@H](n1cnc3c(NCCCCCc4ccccc4)nc(C#Cc4ccc(Cl)s4)nc31)[C@H](O)[C@@H]2O
Oprk1 | ligand displacement, radioligand |  | 10 µM | 88.7% | CC(C)[C@H](CN1CCc2ccccc2C1)NC(=O)c1ccc(F)cc1
SLC6A2 | ligand displacement, radioligand |  | 10 µM | 52% | CCOC(=O)[C@@]12C[C@@H]1[C@@H](n1cnc3c(NCCCCCCc4ccccc4)nc(I)nc31)[C@H](O)[C@@H]2O
Oprk1 | ligand displacement, radioligand |  | 10 µM | 72.2% | CC(C)[C@H](CN1CCc2ccccc2C1)NC(=O)c1cccc(-c2ccccc2)c1
Cysteinyl leukotriene receptor 1 (CYSLTR1, Homo sapiens, UniProt Q9Y271) | calcium signal, antagonist | HEK293 | 33 µM | ~41% | COc1ccc(C(=O)NC2CCCc3c2[nH]c2c(Cl)cccc32)cc1OC (stereo not shown)
SLC6A2 | transporter uptake, inhibitor, radiometric | HEK293 | 10 µM | 1% | CCOC(=O)[C@@]12C[C@@H]1[C@@H](n1cnc3c(NCCCCCc4ccccc4)nc(C#Cc4ccccc4)nc31)[C@H](O)[C@@H]2O
Oprk1 | ligand displacement, radioligand |  | 10 µM | 74.3% | CC(C)[C@@H](CN1CCc2ccccc2C1)NC(=O)c1cccc(-c2cccnc2)c1
SLC6A2 | ligand displacement, radioligand |  | 10 µM | 52% | OC[C@@]12C[C@@H]1[C@@H](n1cnc3c(NCCCCCCc4ccccc4)nc(I)nc31)[C@H](O)[C@@H]2O
Oprk1 | ligand displacement, radioligand |  | 10 µM | 70.9% | CC(C)[C@@H](CN1CCc2ccccc2C1)NC(=O)c1c(Cl)cncc1Cl
SLC6A2 | ligand displacement, radioligand |  | 10 µM | 50% | CCOC(=O)C12CC1C(n1ccc3c(NCCCc4ccccc4)nc(C#Cc4ccc(Cl)s4)nc31)C(O)C2O (stereo not shown)
MPO | enzyme activity, inhibitor, fluorescence |  | 0.3704 µM | 96.2% | CC(C)OCCn1c(=S)[nH]c(=O)c2[nH]ccc21
